Measured values reported in BindingDB's records for doi:10.1021/jm049559q (Tibotec, 2005).

Biological target: Integrase (Human immunodeficiency virus 1, UniProt Q7ZJM1)
Experiment: Log of inhibitory concentration against human immunodeficiency virus type 1 integrase
Method in brief: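 Strand transfer ELISA using recombinant His-tagged HIV-1 integrase expressed in E. coli BL21(DE3). 20 nM biotinylated processed viral DNA substrate is preincubated with 300 nM integrase for 5 min at 37 °C. Serial compound dilutions and 50 nM target DNA are then added in 20 mM Hepes pH 7.5, 25 mM NaCl, 5 mM MnCl2, 2 mM DTT, 50 µg/mL BSA and incubated 2 h at 37 °C. Products are captured on streptavidin plates, detected with anti-FITC peroxidase antibody and read by chemiluminescence.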

Chain of Integrase (Q7ZJM1 whole entry): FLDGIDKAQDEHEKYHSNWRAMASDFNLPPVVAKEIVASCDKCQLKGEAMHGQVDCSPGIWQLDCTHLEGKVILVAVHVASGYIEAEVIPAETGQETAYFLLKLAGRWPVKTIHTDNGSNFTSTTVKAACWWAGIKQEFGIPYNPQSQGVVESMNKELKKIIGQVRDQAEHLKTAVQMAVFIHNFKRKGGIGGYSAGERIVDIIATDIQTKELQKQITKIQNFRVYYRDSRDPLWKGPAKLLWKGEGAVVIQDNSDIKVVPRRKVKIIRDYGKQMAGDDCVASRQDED

| SMILES | IC50 |
| --- | --- |
| COc1ccc(Cn2c(=O)c3c(=O)c4[nH]cc[nH]c4c(=O)c3c2=O)cc1 | 562 nM |
| O=c1c2[nH]cc[nH]c2c(=O)c2c(=O)n(Cc3ccc(Cl)cc3)c(=O)c12 | 417 nM |
| COc1cccc(Cn2c(=O)c3c(=O)c4[nH]cc[nH]c4c(=O)c3c2=O)c1OC | 427 nM |
| COc1ccc(Cn2c(=O)c3c(=O)c4[nH]cc[nH]c4c(=O)c3c2=O)c(OC)c1 | 427 nM |
| O=c1c2[nH]cc[nH]c2c(=O)c2c(=O)n(CCc3ccccc3)c(=O)c12 | 2040 nM |
| O=c1c2[nH]cc[nH]c2c(=O)c2c(=O)n(Cc3ccc(F)cc3)c(=O)c12 | 417 nM |
| O=c1c2[nH]cc[nH]c2c(=O)c2c(=O)n(Cc3cccc(F)c3)c(=O)c12 | 562 nM |
| O=c1c2[nH]cc[nH]c2c(=O)c2c(=O)n(CCc3ccc4c(c3)OCO4)c(=O)c12 | 1410 nM |
| O=c1c2[nH]cc[nH]c2c(=O)c2c(=O)n(Cc3ccc(OC(F)(F)F)cc3)c(=O)c12 | 2040 nM |
| O=c1c2[nH]cc[nH]c2c(=O)c2c(=O)n(Cc3cccc(C(F)(F)F)c3)c(=O)c12 | 427 nM |
| O=c1c2[nH]cc[nH]c2c(=O)c2c(=O)n(Cc3ccc4c(c3)OCO4)c(=O)c12 | 562 nM |
